Reference: ChEMBL document CHEMBL1136894, “New antituberculotics originated from salicylanilides with promising in vitro activity against atypical mycobacterial strains” (Bioorg Med Chem, 2009)
Converted amounts (≈) assume the structure as drawn.

Columns and labels:
[1] = system: Mycobacterium tuberculosis; assay: Antimycobacterial activity against Mycobacterium tuberculosis CNCTC My 331/88 after 14 days; type: functional; details: CNCTC My 331/88, 336 h
Summary of the method: (§1)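 Broth dilution in Sula semisynthetic medium, compounds added as DMSO solutions at 250, 125, 62, 32, 16, 8, 4, 2 and 1. Strains came from the Czech National Collection of Type Cultures; the M. tuberculosis inoculum was diluted 10^-3. Cultures were incubated at 37 °C, and MIC was read after 7, 14 and 21 days.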

[2] = system: Mycobacterium tuberculosis; assay: Antimycobacterial activity against Mycobacterium tuberculosis CNCTC My 331/88 after 21 days; type: functional; details: CNCTC My 331/88, 504 h; summary of the method: as §1
[3] = system: Mycobacterium avium; assay: Antimycobacterial activity against Mycobacterium avium CNCTC My 330/88 after 14 days; type: functional; details: CNCTC My 330/88, 336 h; summary of the method: as §1
[4] = system: Mycobacterium avium; assay: Antimycobacterial activity against Mycobacterium avium CNCTC My 330/88 after 21 days; type: functional; details: CNCTC My 330/88, 504 h; summary of the method: as §1
[5] = system: Mycobacterium kansasii; assay: Antimycobacterial activity against Mycobacterium kansasii CNCTC My 235/80 after 7 days; type: functional; details: CNCTC My 235/80, 168 h
Summary of the method: (§2)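 Compounds were added as DMSO solutions to Sula semisynthetic medium at 250, 125, 62, 32, 16, 8, 4, 2 and 1 µmol/L. Two M. kansasii strains were used: CNCTC My 235/80 and clinical isolate 6509/96, each with strain dilution 10^-4. Incubation was at 37 °C, and MIC was read at 7, 14 and 21 days.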

[6] = system: Mycobacterium kansasii; assay: Antimycobacterial activity against Mycobacterium kansasii CNCTC My 235/80 after 14 days; type: functional; details: CNCTC My 235/80, 336 h; summary of the method: as §2
[7] = system: Mycobacterium kansasii; assay: Antimycobacterial activity against Mycobacterium kansasii CNCTC My 235/80 after 21 days; type: functional; details: CNCTC My 235/80, 504 h; summary of the method: as §2
[8] = system: Mycobacterium kansasii; assay: Antimycobacterial activity against Mycobacterium kansasii isolate 6509/96 after 7 days; type: functional; details: isolate 6509/96, 168 h; summary of the method: as §2
[9] = system: Mycobacterium kansasii; assay: Antimycobacterial activity against Mycobacterium kansasii isolate 6509/96 after 14 days; type: functional; details: isolate 6509/96, 336 h; summary of the method: as §2
[10] = system: Mycobacterium kansasii; assay: Antimycobacterial activity against Mycobacterium kansasii isolate 6509/96 after 21 days; type: functional; details: isolate 6509/96, 504 h; summary of the method: as §2
[11] = Lipophilicity, log K by HPLC; type: physicochemical
Summary of the method: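 Capacity factors k were measured by RP-HPLC and log k was calculated from them.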

Compound	MIC [1] [µM]	MIC [2] [µM]	MIC [3] [µM]	MIC [4] [µM]	MIC [5] [µM]	MIC [6] [µM]	MIC [7] [µM]	MIC [8] [µM]	MIC [9] [µM]	MIC [10] [µM]	log K [11]
CC(C)[C@H](NC(=O)OCc1ccccc1)C(=O)Oc1ccc(Cl)cc1C(=O)Nc1ccc(Cl)cc1	4 (≈ 2.06 µg/mL)	4 (≈ 2.06 µg/mL)	16 (≈ 8.25 µg/mL)	16 (≈ 8.25 µg/mL)	8 (≈ 4.12 µg/mL)	16 (≈ 8.25 µg/mL)	16 (≈ 8.25 µg/mL)	8 (≈ 4.12 µg/mL)	8 (≈ 4.12 µg/mL)	16 (≈ 8.25 µg/mL)	0.9417
C[C@@H](NC(=O)OCc1ccccc1)C(=O)Oc1ccc(Cl)cc1C(=O)Nc1ccc(Br)cc1	2 (≈ 1.06 µg/mL)	4 (≈ 2.13 µg/mL)	16 (≈ 8.51 µg/mL)	16 (≈ 8.51 µg/mL)	4 (≈ 2.13 µg/mL)	8 (≈ 4.25 µg/mL)	8 (≈ 4.25 µg/mL)	8 (≈ 4.25 µg/mL)	16 (≈ 8.51 µg/mL)	16 (≈ 8.51 µg/mL)	0.7527
CC(C)[C@@H](NC(=O)OCc1ccccc1)C(=O)Oc1ccc(Cl)cc1C(=O)Nc1cccc(Cl)c1	8 (≈ 4.12 µg/mL)	8 (≈ 4.12 µg/mL)	32 (≈ 16.5 µg/mL)	32 (≈ 16.5 µg/mL)	8 (≈ 4.12 µg/mL)	16 (≈ 8.25 µg/mL)	16 (≈ 8.25 µg/mL)	8 (≈ 4.12 µg/mL)	16 (≈ 8.25 µg/mL)	16 (≈ 8.25 µg/mL)	0.8954
O=C(CNC(=O)OCc1ccccc1)Oc1ccc(Cl)cc1C(=O)Nc1ccc(Cl)c(Cl)c1	1 (≈ 0.508 µg/mL)	2 (≈ 1.02 µg/mL)	16 (≈ 8.12 µg/mL)	32 (≈ 16.2 µg/mL)	8 (≈ 4.06 µg/mL)	8 (≈ 4.06 µg/mL)	16 (≈ 8.12 µg/mL)	8 (≈ 4.06 µg/mL)	8 (≈ 4.06 µg/mL)	8 (≈ 4.06 µg/mL)	0.8639
CC(C)[C@@H](NC(=O)OCc1ccccc1)C(=O)Oc1ccc(Cl)cc1C(=O)Nc1ccc(Cl)c(Cl)c1	2 (≈ 1.1 µg/mL)	4 (≈ 2.2 µg/mL)	16 (≈ 8.8 µg/mL)	16 (≈ 8.8 µg/mL)	4 (≈ 2.2 µg/mL)	4 (≈ 2.2 µg/mL)	8 (≈ 4.4 µg/mL)	8 (≈ 4.4 µg/mL)	8 (≈ 4.4 µg/mL)	16 (≈ 8.8 µg/mL)	1.1559
O=C(N[C@H](Cc1ccccc1)C(=O)Oc1ccc(Cl)cc1C(=O)Nc1ccc(Cl)cc1)OCc1ccccc1	4 (≈ 2.25 µg/mL)	4 (≈ 2.25 µg/mL)	16 (≈ 9.01 µg/mL)	16 (≈ 9.01 µg/mL)	8 (≈ 4.51 µg/mL)	8 (≈ 4.51 µg/mL)	8 (≈ 4.51 µg/mL)	8 (≈ 4.51 µg/mL)	8 (≈ 4.51 µg/mL)	16 (≈ 9.01 µg/mL)	1.0678
CC(C)[C@@H](NC(=O)OCc1ccccc1)C(=O)Oc1ccc(Cl)cc1C(=O)Nc1ccc(Cl)cc1	4 (≈ 2.06 µg/mL)	4 (≈ 2.06 µg/mL)	16 (≈ 8.25 µg/mL)	16 (≈ 8.25 µg/mL)	8 (≈ 4.12 µg/mL)	8 (≈ 4.12 µg/mL)	16 (≈ 8.25 µg/mL)	8 (≈ 4.12 µg/mL)	8 (≈ 4.12 µg/mL)	16 (≈ 8.25 µg/mL)	0.9421
O=C(N[C@@H](Cc1ccccc1)C(=O)Oc1ccc(Cl)cc1C(=O)Nc1ccc(Cl)c(Cl)c1)OCc1ccccc1	2 (≈ 1.2 µg/mL)	2 (≈ 1.2 µg/mL)	16 (≈ 9.57 µg/mL)	32 (≈ 19.1 µg/mL)	4 (≈ 2.39 µg/mL)	4 (≈ 2.39 µg/mL)	8 (≈ 4.78 µg/mL)	8 (≈ 4.78 µg/mL)	8 (≈ 4.78 µg/mL)	8 (≈ 4.78 µg/mL)	1.3056
C[C@H](NC(=O)OCc1ccccc1)C(=O)Oc1ccc(Cl)cc1C(=O)Nc1ccc(Cl)c(Cl)c1	2 (≈ 1.04 µg/mL)	4 (≈ 2.09 µg/mL)	16 (≈ 8.35 µg/mL)	32 (≈ 16.7 µg/mL)	4 (≈ 2.09 µg/mL)	4 (≈ 2.09 µg/mL)	8 (≈ 4.17 µg/mL)	8 (≈ 4.17 µg/mL)	16 (≈ 8.35 µg/mL)	16 (≈ 8.35 µg/mL)	0.9408
NNC(=O)c1ccncc1 [ISONIAZID]	0.5 (≈ 0.0686 µg/mL)	0.5 (≈ 0.0686 µg/mL)	> 250	> 250	> 250	> 250	> 250	4 (≈ 0.549 µg/mL)	8 (≈ 1.1 µg/mL)	8 (≈ 1.1 µg/mL)	
O=C(CNC(=O)OCc1ccccc1)Oc1ccc(Cl)cc1C(=O)Nc1cccc(Cl)c1	4 (≈ 1.89 µg/mL)	8 (≈ 3.79 µg/mL)	16 (≈ 7.57 µg/mL)	32 (≈ 15.1 µg/mL)	16 (≈ 7.57 µg/mL)	16 (≈ 7.57 µg/mL)	16 (≈ 7.57 µg/mL)	8 (≈ 3.79 µg/mL)	16 (≈ 7.57 µg/mL)	16 (≈ 7.57 µg/mL)	0.6119
